{"data": "Measurements pooled from the literature", "target": "Serine/threonine-protein kinase Chk2 (CHEK2, Homo sapiens, UniProt O96017)", "note": "Lines come from different studies, so protocols differ."}
{"Structure (SMILES)": "Nc1ncc(-c2nc(N3CCOCC3)nc(N3CCOCC3)n2)c(C(F)F)n1", "assay": "binding, competition with immobilised ligand", "conditions": "10 µM", "endpoint": "remaining binding", "result": "75%"}
{"Structure (SMILES)": "N#CC1(c2ccccn2)CCN(Cc2cc(C(=O)O)c(=O)n3ccccc23)CC1", "assay": "cell-free assay, competition with immobilised ligand", "conditions": "1 µM", "endpoint": "remaining binding", "result": "87%"}
{"Structure (SMILES)": "Cc1nn(C)cc1-c1nc2c(N3CCN(Cc4ccc(Cl)cc4)CC3)c(Cl)cnc2[nH]1", "assay": "binding, competition with immobilised ligand", "conditions": "1 µM", "endpoint": "remaining binding", "result": "100%"}
{"Structure (SMILES)": "O=c1[nH]c2ccccc2n1C1CCN(Cc2ccc(-c3[nH]c4cc5ncnc5cc4nc3-c3ccccc3)cc2)CC1", "assay": "cell-free assay", "conditions": "0.5 µM", "endpoint": "remaining signal", "result": "100%"}
{"Structure (SMILES)": "Cn1cncc1[C@@](O)(COc1ccc(C#N)cc1-c1ccc(OC(F)(F)F)cc1)c1ccc(C#N)cc1", "assay": "cell-free assay, competition with immobilised ligand", "conditions": "1 µM", "endpoint": "remaining binding", "result": "96%"}
{"Structure (SMILES)": "Cn1cc(-c2cccc(N3CCc4c(sc5c4CC(C)(C)C5)C3=O)c2CO)cc(Nc2ccncn2)c1=O", "assay": "enzyme activity, inhibitor", "conditions": "1 µM", "endpoint": "inhibition", "result": "1%"}
{"Structure (SMILES)": "COc1cc(Nc2ncc(F)c(Nc3ccc4c(n3)NC(=O)C(C)(C)O4)n2)cc(OC)c1OC", "assay": "binding, competition with immobilised ligand", "conditions": "10 µM", "endpoint": "inhibition", "result": "45%"}
{"Structure (SMILES)": "COc1ncccc1-c1cnn2ccc(N3CCN(C(=O)OC(C)C)CC3)nc12", "assay": "binding, competition with immobilised ligand", "conditions": "1 µM", "endpoint": "remaining binding", "result": "77%"}
{"Structure (SMILES)": "Cn1cc(-c2cc(F)cc(N3CCn4c(cc5c4CCCC5)C3=O)c2CO)cc(Nc2ccc(N3CCN(C4COC4)CC3)cn2)c1=O", "assay": "enzyme activity, inhibitor", "conditions": "0.1 µM", "endpoint": "inhibition", "result": "11%"}
{"Structure (SMILES)": "CC(C)(C)c1cc(C=C(C#N)C#N)cc(Br)c1O", "assay": "enzyme activity, inhibitor", "conditions": "0.5 µM", "endpoint": "remaining activity", "result": "104%"}
